These results are taken from ChEMBL document CHEMBL1122918, “Optimization of the Schiff bases of N-hydroxy-N'-aminoguanidine as anticancer and antiviral agents” (J Med Chem, 1985).

Series [1] has as its system L1210. The experiment in a line: Concentration required for 50% inhibition of cell growth (L1210 Leukemia). In kind it is functional, cell-based. Particulars: Mus musculus, read-out: pI50 (converted). The gist of the method:
(§1)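 L1210 cells in RPMI1640 with 10% fetal calf serum, seeded at (3–4) × 10⁴ cells/mL. Drug added to final 10⁻³ to 10⁻⁶ M, duplicates, with untreated and Me₂SO controls. Incubated at 37 °C in 5% CO₂, counted by Coulter counter.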

The test system of series [2] is Rous sarcoma virus. The experiment in a line: Inhibition of cell transformation by Rous Sarcoma virus. In kind it is functional. Particulars: read-out: ID50 (the source's name). The gist of the method: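 Chick embryo fibroblasts at 5 × 10⁵ cells/60-mm dish, given about 200 focus-forming units of Rous sarcoma virus with drug (final 10⁻³ to 10⁻⁶ M, up to 1% Me₂SO in stock) for 8-16 h at 37 °C. Agar overlay with drug for 4 days, then second overlay. Foci counted on days 7-10; % inhibition = (1 − T/C)×100, probit analysis.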

The test system of series [3] is L1210. The experiment in a line: Dose required for 50% inhibition of cell growth (L1210 Leukemia) calculated at 48 hours by using probit analysis. The format is functional, Mus musculus. Particulars: for IC50: Mus musculus, L1210, 48 h, read-out: ID50 (the source's name). The procedure, abridged:
as §1

Series [4] has as its system Mus musculus. Nature of the series: Compound evaluated for % T/C of median survival time at 100 mg/kg against P388 leukemia in mice.
Series [5] relates to Rous sarcoma virus. Nature of the series: Compound was tested for percent inhibition against Rous sarcoma viral replication at 3e-6M. In kind it is functional. The gist of the method: (§2)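 Chick embryo cells at 5 × 10⁵ cells/60-mm dish, medium replaced with fresh Hams F10 medium plus drug solution and Rous sarcoma virus; control of medium plus virus only. On days 3 and 6, medium plus drug renewed; medium harvested two days later. Virus titer in harvests measured by drug-free focus assay on chick embryo fibroblasts and compared with control.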

Series [6] concerns Rous sarcoma virus. Nature of the series: Compound tested for its effect on Rous sarcoma viral replication and virus yield was determined at 3e-6M. In kind it is functional. The gist of the method: as §2
Series [7] deals with Rous sarcoma virus. Nature of the series: Compound was tested for percent inhibition against Rous sarcoma viral replication at 2e-5 M. In kind it is functional. The gist of the method: as §2
Series [8] deals with Rous sarcoma virus. Nature of the series: Compound tested for its effect on Rous sarcoma viral replication and virus yield was determined at 2e-5 M. The format is functional. The gist of the method: as §2
The subject of series [9] is Rous sarcoma virus. The experiment in a line: Compound tested for its effect on Rous sarcoma viral replication and virus yield was determined at 7e-6M. In kind it is functional. The gist of the method:
as §2

The subject of series [10] is Rous sarcoma virus. The experiment in a line: Compound was tested for percent inhibition against Rous sarcoma viral replication at 7e-6M. In kind it is functional. The gist of the method:
as §2

The test system of series [11] is Rous sarcoma virus. Nature of the series: Compound was tested for percent inhibition against Rous sarcoma viral replication at 1e-6 M. The format is functional. The gist of the method: as §2
Series [12] relates to Rous sarcoma virus. The experiment in a line: Compound tested for its effect on Rous sarcoma viral replication and virus yield was determined at 1e-6 M. The format is functional. The gist of the method: as §2
Series [13] in a line: Compound was evaluated for lethal dose in mice. Particulars: mouse, in vivo. The format is toxicity, organism-based. The gist of the method: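 Swiss-Webster male mice, six per dose; compound suspended in 2.5% acacia in normal saline and injected intraperitoneally by body weight; vehicle-injected controls. LD50 calculated by probit analysis.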
Series [14] concerns Rous sarcoma virus. Nature of the series: Compound was tested for percent inhibition against Rous sarcoma viral replication at 5e-6M. In kind it is functional. The gist of the method: as §2
Series [15] concerns Rous sarcoma virus. Nature of the series: Compound tested for its effect on Rous sarcoma viral replication and virus yield was determined at 5e-6M. In kind it is functional. The procedure, abridged:
as §2

Turning to `Cc1ccc(S(=O)(=O)O)cc1.N/C(=N\O)N/N=C/c1cc(Br)cc(Br)c1O`, the IC50 in [1] is 16.6 µM; in series [2] it was 6.5 µM; in series [3], 16.5 µM. Further, the T/C in [4] amounted to 140%.

`Cc1ccc(S(=O)(=O)O)cc1.N/C(=N\O)N/N=C/c1nccc2ccccc12`: the figures for the IC50 in series [1] and in series [2] were 3.31 µM and 15.8 µM, respectively. Moreover, the Inhibition in [5] is 79%. In series [3], the ID50 is 3.3 µM. Also, in [6], the Virus yield is 34000 ffu ml-1.

Consider `N/C(=N\O)N/N=C/c1cccnc1`, for which the IC50 is 22.9 µM in series [1], 81 µM in [2] and 23.1 µM in [3].

In the case of `Cc1ccc(S(=O)(=O)O)cc1.N/C(=N\O)N/N=C/c1ccc2ccccc2n1`, the IC50 in [1] was 6.76 µM; in series [2] it was 43.8 µM; in [3] it was 6.8 µM. In series [7], the Inhibition is 84%. Besides, the Virus yield in series [8] is given as 25000 ffu ml-1.

On to `N/C(=N\O)N/N=C/c1ccc(Cl)c([N+](=O)[O-])c1`, for which the IC50 was 12.6 µM in [1], 9.6 µM in [2] and 12.7 µM in series [3].

`Cc1ccc(S(=O)(=O)O)cc1.N/C(=N\O)N/N=C/C1CC2C=CC1C2` (stereo not drawn): the IC50 in [1] was 10.7 µM; in [3], 10.6 µM. This molecule gave a Virus yield in series [9] of 9300 ffu ml-1. In series [10], this molecule yielded an Inhibition of 94%.

On to `COc1ccc(OC)c(/C=N/N=C(\N)NO)c1.Cc1ccc(S(=O)(=O)O)cc1`, for which the figures for the IC50 in series [1], in series [2] and in [3] were 7.08 µM, 2.7 µM and 7.1 µM, respectively. The molecule further had an Inhibition in series [11] of 80%. Further, in series [12], the Virus yield worked out at 31000 ffu ml-1.

In the case of `N/C(=N\O)N/N=C/c1ccc(C(F)(F)F)cc1`, the IC50 in series [1] is 9.12 µM; in [2], 11.8 µM; in series [3], 9.2 µM.

Take `NC(=O)NO` [HYDROXYUREA]: the IC50 is 21.4 µM in series [1] and 21.6 µM in series [3].

With `N/C(=N\O)N/N=C/c1cccc([N+](=O)[O-])c1`, the figures for the IC50 in [1], in [2] and in series [3] were 7.59 µM, 35.7 µM and 7.6 µM, respectively.

As to `CS(=O)(=O)Oc1cccc(/C=N/N=C(\N)NO)c1`, the IC50 is 14.8 µM in series [1], 35.2 µM in series [2] and 14.8 µM in series [3].

With `N/C(=N\O)N/N=C/c1ccc(OCc2ccccc2)cc1`, the IC50 in [1] was 25.1 µM; in series [2] it was 8.1 µM; in series [3] it was 25.3 µM.

Turning to `Cc1ccc(S(=O)(=O)O)cc1.N#Cc1ccc(/C=N/N/C(N)=N/O)cc1`, the IC50 in series [1] is 9.33 µM; in [2] it was 97.2 µM; in series [3], 9.4 µM. The LD50 in [13] turned out to be 156 mg/kg.

For the molecule `Cc1ccc(S(=O)(=O)O)cc1.Cn1cccc1/C=N/N=C(\N)NO`, the values for the IC50 in series [1], in [2] and in series [3] were 2.69 µM, 4.5 µM and 2.7 µM, respectively. The Inhibition in series [14] turned out to be 44%. The Virus yield in series [15] was 90000 ffu ml-1. The molecule further registered an LD50 in [13] of 322 mg/kg.

What is called T/C is the ratio of treated to control. A word on the Inhibition: it is the share of the control response that was lost under treatment. As a reminder, the LD50 is the dose expected to kill half of the subjects tested. The low end stands for a more toxic substance, the high end for a less toxic substance.
